Laboratory results reported in ChEMBL document CHEMBL4184291, “Discovery of N-arylpyrroles as agonists of GPR120 for the treatment of type II diabetes” (Bioorg Med Chem Lett, 2018).
pEC50: −log10 of the molar value.

Legend:
Cavia porcellus [1] = experiment: Cardiotoxicity in guinea pig assessed as decrease in mean arterial blood pressure at 22.4 mg/kg; assay type: toxicity, organism-based; design: scale not given: the % may be the effect or the level left; details: in vivo
[2] = Half life in mouse at 1.15 mg/kg, iv by LC-MS/MS analysis; assay type: ADME, organism-based; details: in vivo
Mus musculus [3] = organism: Mus musculus; experiment: Selectivity ratio of EC50 for mouse GPR40 to EC50 for recombinant mouse GPR120 expressed in HEK293 cells; assay type: cell-based
[4] = Cmax in guinea pig at 22.4 mg/kg; assay type: ADME, organism-based, Cavia porcellus; design: dose 22.4 mg/kg; details: in vivo
Mus musculus [5] = experiment: Antiobesity activity in diet-induced obesity C57Bl6/J mouse model assessed as basal glucose level in plasma at 10 mg/kg qd for 15 days measured on day 15 post 6 hrs fasting (reference value: 187 +/- 24 mg/dL); assay type: functional
[6] = Volume of distribution at steady state in dog at 1 mg/kg, iv by LC-MS/MS analysis; assay type: ADME, organism-based, Canis lupus familiaris; details: in vivo, read-out: Vdss
Mus musculus [7] = experiment: Antiobesity activity in diet-induced obesity C57Bl6/J mouse model assessed as final insulin level in plasma at 10 mg/kg qd for 15 days measured on day 15 post 6 hrs fasting (reference value: 7304 +/- 2967 pg/ml); assay type: functional
Cavia porcellus [8] = experiment: Cardiotoxicity in guinea pig assessed as effect on QRS interval at 22.4 mg/kg; assay type: toxicity, organism-based; details: in vivo
Mus musculus [9] = experiment: Antiobesity activity in diet-induced obesity C57Bl6/J mouse model assessed as final glucose level in plasma at 10 mg/kg qd for 15 days measured on day 15 post 6 hrs fasting (reference value: 184 +/- 30 mg/dL); assay type: functional
[10] = Protein binding in mouse plasma; assay type: ADME, cell-free; details: read-out: PPB (converted)
[11] = Half life in mouse at 14.6 mg/kg, po by LC-MS/MS analysis; assay type: ADME, organism-based; details: in vivo
[12] = molecular target: T1, Free fatty acid receptor 4 (Rattus norvegicus, UniProt Q2AC31); experiment: Agonist activity at recombinant rat GPR120 expressed in HEK293 cells; assay type: functional, cell-based
T1 sequence (Q2AC31 whole entry): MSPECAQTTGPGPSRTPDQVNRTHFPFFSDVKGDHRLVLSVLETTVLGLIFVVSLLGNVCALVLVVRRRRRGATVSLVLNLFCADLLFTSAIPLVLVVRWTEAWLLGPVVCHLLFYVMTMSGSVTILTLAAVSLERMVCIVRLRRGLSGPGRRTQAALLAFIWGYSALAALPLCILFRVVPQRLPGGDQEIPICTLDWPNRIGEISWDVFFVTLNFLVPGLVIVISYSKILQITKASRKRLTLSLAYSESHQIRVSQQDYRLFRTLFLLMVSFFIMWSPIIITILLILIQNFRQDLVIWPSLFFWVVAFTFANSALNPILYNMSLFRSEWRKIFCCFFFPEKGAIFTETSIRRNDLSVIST

[13] = Cmax in mouse at 14.6 mg/kg, po by LC-MS/MS analysis; assay type: ADME, organism-based; design: dose 14.6 mg/kg, route oral; details: in vivo
[14] = Volume of distribution at steady state in mouse at 1.15 mg/kg, iv by LC-MS/MS analysis; assay type: ADME, organism-based; details: in vivo, read-out: Vdss
Mus musculus [15] = experiment: Antiobesity activity in diet-induced obesity C57Bl6/J mouse model assessed as final glucose level in plasma at 10 mg/kg bid for 15 days measured on day 15 post 6 hrs fasting (reference value: 184 +/- 30 mg/dL); assay type: functional
Mus musculus [16] = experiment: Antiobesity activity in diet-induced obesity C57Bl6/J mouse model assessed as change in plasma insulin level at 30 mg/kg qd for 15 days measured on day 15 post 6 hrs fasting; assay type: functional
[17] = Clearance in mouse at 1.15 mg/kg, iv by LC-MS/MS analysis; assay type: ADME, organism-based; details: in vivo
Mus musculus [18] = experiment: Glucose lowering effect in GPR120 knock out mouse assessed as plasma glucose AUC at 10 mg/kg administered 30 mins prior to glucose challenge measured up to 90 mins post dose by ipGTT (reference value: 7319 mg/dL.min); assay type: functional, organism-based; design: time < 1.5 hr, dose 10 mg/kg
Procedure, shortened: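 Intraperitoneal glucose tolerance test in GPR120 knockout mice at 10 mg/kg. Wild-type mice were run in parallel, and glucose lowering was compared with vehicle-treated animals.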

[19] = AUClast in rat at 10 mg/kg, po by LC-MS/MS analysis; assay type: ADME, organism-based; design: dose 10 mg/kg, time 0 - last, route oral; details: in vivo
Cavia porcellus [20] = experiment: Cardiotoxicity in guinea pig assessed as effect on ECG morphology at 22.4 mg/kg; assay type: toxicity, organism-based; details: in vivo
Mus musculus [21] = experiment: Antiobesity activity in diet-induced obesity C57Bl6/J mouse model assessed as change in plasma insulin level at 10 mg/kg qd for 15 days measured on day 15 post 6 hrs fasting; assay type: functional
[22] = molecular target: 5-hydroxytryptamine receptor 5A (Homo sapiens) (UniProt P47898); experiment: Displacement of […] from recombinant human 5-HT5A at 10 uM after 60 mins by scintillation counting method relative to control
Chain of 5-hydroxytryptamine receptor 5A (Homo sapiens) (P47898 whole entry): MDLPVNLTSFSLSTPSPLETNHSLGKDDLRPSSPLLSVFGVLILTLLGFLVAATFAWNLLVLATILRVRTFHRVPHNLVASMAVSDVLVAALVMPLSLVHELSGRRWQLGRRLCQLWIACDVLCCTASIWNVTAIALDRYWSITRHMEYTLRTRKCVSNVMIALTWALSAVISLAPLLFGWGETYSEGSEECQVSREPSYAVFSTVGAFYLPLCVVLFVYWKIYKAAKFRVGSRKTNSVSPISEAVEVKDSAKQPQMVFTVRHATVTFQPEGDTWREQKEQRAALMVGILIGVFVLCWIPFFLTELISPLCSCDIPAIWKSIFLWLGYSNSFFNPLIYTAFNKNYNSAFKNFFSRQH

Mus musculus [23] = experiment: Antiobesity activity in diet-induced obesity C57Bl6/J mouse model assessed as reduction in body weight at 30 mg/kg qd for 15 days measured on day 15 post 6 hrs fasting relative to control; assay type: functional; design: scale not given: the % may be the effect or the level left
Mus musculus [24] = experiment: Antiobesity activity in diet-induced obesity C57Bl6/J mouse model assessed as basal insulin level in plasma at 30 mg/kg qd for 15 days measured on day 15 post 6 hrs fasting (reference value: 16959 +/- 4943 pg/ml); assay type: functional
[25] = Cmax in dog at 5 mg/kg, po by LC-MS/MS analysis; assay type: ADME, organism-based, Canis lupus familiaris; design: dose 5 mg/kg, route oral; details: in vivo
Cavia porcellus [26] = experiment: Cardiotoxicity in guinea pig assessed as effect on QTcB interval at 22.4 mg/kg; assay type: toxicity, organism-based; details: in vivo
Mus musculus [27] = experiment: Antidiabetic activity in diet-induced obese C57Bl/6 mouse model assessed as change in plasma glucose AUC at 3 mg/kg, po administered 30 mins prior to glucose challenge measured up to 90 mins post dose by OGTT; assay type: functional
Procedure, shortened: (§1)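 Diet-induced obese mice dosed orally at 0.1–3.0 mg/kg 30 min before an oral glucose load (time 0). Glucose followed from 30 min pre-glucose to 90 min post-glucose. Saxagliptin 1 mg/kg was the positive control.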

Cytochrome P450 2C9 = Cytochrome P450 2C9 (Homo sapiens, UniProt P11712); experiment: Inhibition of CYP2C9 (unknown origin); assay type: ADME
Chain of Cytochrome P450 2C9 (P11712 whole entry): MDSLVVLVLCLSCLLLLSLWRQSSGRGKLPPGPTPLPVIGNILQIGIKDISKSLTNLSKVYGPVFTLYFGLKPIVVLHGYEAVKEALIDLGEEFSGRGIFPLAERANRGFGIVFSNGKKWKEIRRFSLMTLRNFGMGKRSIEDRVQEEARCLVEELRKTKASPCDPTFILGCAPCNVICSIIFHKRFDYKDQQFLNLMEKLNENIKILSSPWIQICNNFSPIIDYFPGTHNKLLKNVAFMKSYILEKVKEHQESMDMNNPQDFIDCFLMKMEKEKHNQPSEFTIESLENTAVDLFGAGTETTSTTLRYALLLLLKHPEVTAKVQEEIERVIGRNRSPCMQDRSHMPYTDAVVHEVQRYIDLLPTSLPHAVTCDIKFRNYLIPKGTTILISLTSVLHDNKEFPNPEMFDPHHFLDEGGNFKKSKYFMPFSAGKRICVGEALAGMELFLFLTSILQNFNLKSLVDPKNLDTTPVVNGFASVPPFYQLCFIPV

[28] = Half life in rat at 10 mg/kg, po by LC-MS/MS analysis; assay type: ADME, organism-based; details: in vivo
Mus musculus [29] = experiment: Antidiabetic activity in diet-induced obese C57Bl/6 mouse model assessed as change in plasma glucose AUC at 0.1 mg/kg, po administered 30 mins prior to glucose challenge measured up to 90 mins post dose by OGTT; assay type: functional; procedure, shortened: as §1
[30] = Half life in rat at 2 mg/kg, iv by LC-MS/MS analysis; assay type: ADME, organism-based; details: in vivo
Cytochrome P450 3A4 = Cytochrome P450 3A4 (Homo sapiens, UniProt P08684); experiment: Inhibition of CYP3A4 (unknown origin); assay type: ADME
Chain of Cytochrome P450 3A4 (P08684 whole entry): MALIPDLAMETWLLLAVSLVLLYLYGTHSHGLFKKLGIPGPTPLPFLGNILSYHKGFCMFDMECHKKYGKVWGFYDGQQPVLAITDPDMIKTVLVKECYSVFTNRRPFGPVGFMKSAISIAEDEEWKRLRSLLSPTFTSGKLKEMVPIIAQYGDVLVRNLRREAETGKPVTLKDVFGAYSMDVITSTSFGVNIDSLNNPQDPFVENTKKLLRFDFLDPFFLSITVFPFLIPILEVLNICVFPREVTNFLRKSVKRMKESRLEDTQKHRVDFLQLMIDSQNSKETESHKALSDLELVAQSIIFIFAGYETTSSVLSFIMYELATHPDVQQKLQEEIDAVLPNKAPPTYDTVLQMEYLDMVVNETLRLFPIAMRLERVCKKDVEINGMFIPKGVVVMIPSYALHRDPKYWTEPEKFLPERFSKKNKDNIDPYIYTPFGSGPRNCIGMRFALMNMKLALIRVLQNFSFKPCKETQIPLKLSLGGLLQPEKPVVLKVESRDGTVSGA

Compound: O=C(O)CCc1cc(F)c(OCc2c(C(F)(F)F)ccn2-c2ccc(Cl)cc2)c(F)c1
- Activity (Cavia porcellus [1]): 10%
- half-life [2]: 4.14 h
- Ratio EC50 (Mus musculus [3]): 18
- Cmax [4]: 105000 ng/mL
- Activity (Mus musculus [5]): 202 mg/dL
- Vd [6]: 0.52 L/kg
- Activity (Mus musculus [7]): 7756 pg/mL
- Activity (Cavia porcellus [8]): Non-Toxic
- Activity (Mus musculus [9]): 163 mg/dL
- fraction unbound [10]: 0.0037
- half-life [11]: 3.45 h
- pEC50 [12]: 6.15
- Cmax [13]: 18700 ng/mL
- Vd [14]: 1.14 L/kg
- Activity (Mus musculus [15]): 170 mg/dL
- Activity (Mus musculus [16]): -3450 pg/mL
- clearance [17]: 4.9 mL/min/kg
- AUC (Mus musculus [18]): 7430 mg/dL·min
- AUC(0-t) [19]: 60900 ng·h/mL
- Activity (Cavia porcellus [20]): Non-Toxic
- Activity (Mus musculus [21]): 457 pg/mL
- inhibition [22]: 58%
- Activity (Mus musculus [23]): 4.6%
- Activity (Mus musculus [24]): 17067 pg/mL
- Cmax [25]: 8920 ng/mL
- Activity (Cavia porcellus [26]): Non-Toxic
- Activity (Mus musculus [27]): -83%
- INH (Cytochrome P450 2C9): 7 µM
- half-life [28]: 2.87 h
- Activity (Mus musculus [29]): 8%
- half-life [30]: 1.64 h
- INH (Cytochrome P450 3A4): > 10 µM
